# In ChEMBL document CHEMBL4118098, “Discovery of DS28120313 as a potent orally active hepcidin production inhibitor: Design and optimization of novel 4,6-disubstituted indazole derivatives” (Bioorg Med Chem Lett, 2017):
# How the values were obtained:
# [1] = Fraction unbound in mouse plasma; format: ADME, cell-free
# [2] = target: Tyrosine-protein kinase HCK (Homo sapiens) (UniProt P08631); test: Inhibition of Hck (unknown origin) at 0.164 uM relative to control
# [3] = target: Homeodomain-interacting protein kinase 1 (Homo sapiens) (UniProt Q86Z02); test: Inhibition of HIPK1 (unknown origin) at 0.164 uM relative to control
# [4] = target: Serine/threonine-protein kinase DCLK2 (Homo sapiens) (UniProt Q8N568); test: Inhibition of DCAMKL2 (unknown origin) at 0.164 uM relative to control
# [5] = tested on: Tyrosine-protein kinase ABL1 (Homo sapiens), P00519 [T315I]; test: Inhibition of Abl T315I mutant (unknown origin) at 0.164 uM relative to control
# [6] = Cmax in C57BL/6J mouse at 30 mg/kg, po by LC-MS/MS analysis; format: ADME, organism-based; set-up: dose 30 mg/kg, route oral; settings: in vivo
# Procedure, shortened: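 C57BL/6J mice received a single oral dose of 30 mg/kg as a suspension in 0.5% methylcellulose. Plasma Cmax and AUC are reported as the average of two animals.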
# [7] = target: Vascular endothelial growth factor receptor 1 (Homo sapiens) (UniProt P17948); test: Inhibition of FLT1 (unknown origin) at 0.164 uM relative to control
# [8] = target: Tyrosine-protein kinase Yes (Homo sapiens) (UniProt P07947); test: Inhibition of Yes (unknown origin) at 0.164 uM relative to control
# [9] = target: SRSF protein kinase 3 (Homo sapiens) (UniProt Q9UPE1); test: Inhibition of MSSK1 (unknown origin) at 0.164 uM relative to control
# [10] = target: Serine/threonine-protein kinase pim-3 (Homo sapiens) (UniProt Q86V86); test: Inhibition of PIM3 (unknown origin) at 0.45 uM relative to control
# [11] = target: Platelet-derived growth factor receptor beta (Homo sapiens) (UniProt P09619); test: Inhibition of PDGFR beta (unknown origin) at 0.19 uM relative to control
# [12] = target: Serine/threonine-protein kinase MARK1 (Homo sapiens) (UniProt Q9P0L2); test: Inhibition of MARK1 (unknown origin) at 0.19 uM relative to control
# [13] = target: T1, Protein kinase C iota type (Homo sapiens) (UniProt P41743); test: Inhibition of PKC-iota (unknown origin) at 0.19 uM relative to control
# T1 sequence (whole entry): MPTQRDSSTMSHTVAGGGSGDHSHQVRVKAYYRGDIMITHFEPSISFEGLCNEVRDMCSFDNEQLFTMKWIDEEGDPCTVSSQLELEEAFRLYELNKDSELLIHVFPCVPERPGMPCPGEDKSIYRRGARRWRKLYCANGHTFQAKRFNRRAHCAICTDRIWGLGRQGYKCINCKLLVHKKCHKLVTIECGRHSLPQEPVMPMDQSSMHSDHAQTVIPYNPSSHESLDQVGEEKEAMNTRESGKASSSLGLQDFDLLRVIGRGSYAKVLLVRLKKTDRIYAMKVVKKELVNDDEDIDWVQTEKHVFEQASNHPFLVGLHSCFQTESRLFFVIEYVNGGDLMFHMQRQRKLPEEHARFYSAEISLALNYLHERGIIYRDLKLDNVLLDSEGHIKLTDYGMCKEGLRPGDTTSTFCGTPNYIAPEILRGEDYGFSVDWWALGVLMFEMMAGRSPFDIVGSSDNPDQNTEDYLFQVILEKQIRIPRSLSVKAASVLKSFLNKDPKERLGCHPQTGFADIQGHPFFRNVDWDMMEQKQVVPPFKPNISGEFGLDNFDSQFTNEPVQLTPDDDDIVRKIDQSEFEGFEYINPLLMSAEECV
# [14] = target: Ribosomal protein S6 kinase alpha-2 (Homo sapiens) (UniProt Q15349); test: Inhibition of RSK3 (unknown origin) at 0.19 uM relative to control
# [15] = target: Dual specificity protein kinase CLK3 (Homo sapiens) (UniProt P49761); test: Inhibition of CLK3 (unknown origin) at 0.19 uM relative to control
# [16] = target: T2, Testis-specific serine/threonine-protein kinase 1 (Homo sapiens) (UniProt Q9BXA7); test: Inhibition of TSSK1 (unknown origin) at 0.19 uM relative to control
# T2 sequence (whole entry): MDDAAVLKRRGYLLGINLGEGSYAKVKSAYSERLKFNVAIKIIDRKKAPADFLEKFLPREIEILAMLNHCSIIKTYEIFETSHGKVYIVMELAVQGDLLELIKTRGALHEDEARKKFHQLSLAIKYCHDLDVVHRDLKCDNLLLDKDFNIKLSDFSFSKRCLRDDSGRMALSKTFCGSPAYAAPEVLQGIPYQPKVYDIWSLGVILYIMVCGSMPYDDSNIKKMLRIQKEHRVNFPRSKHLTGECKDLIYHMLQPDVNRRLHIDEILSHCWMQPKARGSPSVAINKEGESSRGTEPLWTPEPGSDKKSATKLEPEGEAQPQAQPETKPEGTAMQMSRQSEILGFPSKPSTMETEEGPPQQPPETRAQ
# [17] = target: Casein kinase I isoform epsilon (Homo sapiens) (UniProt P49674); test: Inhibition of CK1-epsilon (unknown origin) at 0.19 uM relative to control
# [18] = target: Ephrin type-A receptor 5 (Homo sapiens) (UniProt P54756); test: Inhibition of EPHA5 (unknown origin) at 0.19 uM relative to control
# [19] = target: Tyrosine-protein kinase Blk (Homo sapiens) (UniProt P51451); test: Inhibition of BLK (unknown origin) at 0.19 uM relative to control
# [20] = target: Serine/threonine-protein kinase DCLK2 (Homo sapiens) (UniProt Q8N568); test: Inhibition of DCAMKL2 (unknown origin) at 0.19 uM relative to control
# [21] = target: Calcium/calmodulin-dependent protein kinase type 1 (Homo sapiens) (UniProt Q14012); test: Inhibition of CaMK1a (unknown origin) at 0.19 uM relative to control
# Chain of Serine/threonine-protein kinase DCLK2 (Homo sapiens) (Q8N568 whole entry): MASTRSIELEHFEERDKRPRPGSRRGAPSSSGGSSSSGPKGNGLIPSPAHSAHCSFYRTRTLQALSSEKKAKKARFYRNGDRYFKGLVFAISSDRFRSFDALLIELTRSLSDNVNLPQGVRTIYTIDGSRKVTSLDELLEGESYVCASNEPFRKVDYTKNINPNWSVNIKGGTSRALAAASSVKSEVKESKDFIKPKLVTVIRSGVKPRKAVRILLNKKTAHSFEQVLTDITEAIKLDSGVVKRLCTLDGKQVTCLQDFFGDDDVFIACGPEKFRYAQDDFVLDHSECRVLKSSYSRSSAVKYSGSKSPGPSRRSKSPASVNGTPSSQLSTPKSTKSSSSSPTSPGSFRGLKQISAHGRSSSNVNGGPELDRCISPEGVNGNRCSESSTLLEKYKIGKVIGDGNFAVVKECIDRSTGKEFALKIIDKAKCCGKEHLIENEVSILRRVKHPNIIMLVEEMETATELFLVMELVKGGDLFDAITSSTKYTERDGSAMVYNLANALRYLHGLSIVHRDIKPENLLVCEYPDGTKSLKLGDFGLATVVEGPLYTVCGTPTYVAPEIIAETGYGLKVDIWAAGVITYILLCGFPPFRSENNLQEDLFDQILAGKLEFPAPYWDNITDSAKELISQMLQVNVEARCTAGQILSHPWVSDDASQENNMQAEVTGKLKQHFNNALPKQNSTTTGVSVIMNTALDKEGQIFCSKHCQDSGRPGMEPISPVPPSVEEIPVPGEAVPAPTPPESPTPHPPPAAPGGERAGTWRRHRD
# Chain of Tyrosine-protein kinase Blk (Homo sapiens) (P51451 2-505 limits assumed): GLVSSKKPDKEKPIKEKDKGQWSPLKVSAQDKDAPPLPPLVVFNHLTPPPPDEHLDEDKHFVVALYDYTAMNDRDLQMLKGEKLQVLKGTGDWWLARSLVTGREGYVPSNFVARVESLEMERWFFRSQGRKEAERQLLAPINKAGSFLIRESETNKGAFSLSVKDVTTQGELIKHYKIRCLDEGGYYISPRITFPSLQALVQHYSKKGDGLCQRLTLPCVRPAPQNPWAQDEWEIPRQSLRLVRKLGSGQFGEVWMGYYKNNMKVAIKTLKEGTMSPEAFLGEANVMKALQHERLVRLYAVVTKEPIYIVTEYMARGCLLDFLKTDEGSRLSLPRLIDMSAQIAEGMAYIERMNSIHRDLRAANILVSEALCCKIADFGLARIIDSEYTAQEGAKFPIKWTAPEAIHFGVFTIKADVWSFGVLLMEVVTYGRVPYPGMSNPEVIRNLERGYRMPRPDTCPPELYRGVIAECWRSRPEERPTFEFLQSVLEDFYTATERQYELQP
# Chain of Platelet-derived growth factor receptor beta (Homo sapiens) (P09619 whole entry): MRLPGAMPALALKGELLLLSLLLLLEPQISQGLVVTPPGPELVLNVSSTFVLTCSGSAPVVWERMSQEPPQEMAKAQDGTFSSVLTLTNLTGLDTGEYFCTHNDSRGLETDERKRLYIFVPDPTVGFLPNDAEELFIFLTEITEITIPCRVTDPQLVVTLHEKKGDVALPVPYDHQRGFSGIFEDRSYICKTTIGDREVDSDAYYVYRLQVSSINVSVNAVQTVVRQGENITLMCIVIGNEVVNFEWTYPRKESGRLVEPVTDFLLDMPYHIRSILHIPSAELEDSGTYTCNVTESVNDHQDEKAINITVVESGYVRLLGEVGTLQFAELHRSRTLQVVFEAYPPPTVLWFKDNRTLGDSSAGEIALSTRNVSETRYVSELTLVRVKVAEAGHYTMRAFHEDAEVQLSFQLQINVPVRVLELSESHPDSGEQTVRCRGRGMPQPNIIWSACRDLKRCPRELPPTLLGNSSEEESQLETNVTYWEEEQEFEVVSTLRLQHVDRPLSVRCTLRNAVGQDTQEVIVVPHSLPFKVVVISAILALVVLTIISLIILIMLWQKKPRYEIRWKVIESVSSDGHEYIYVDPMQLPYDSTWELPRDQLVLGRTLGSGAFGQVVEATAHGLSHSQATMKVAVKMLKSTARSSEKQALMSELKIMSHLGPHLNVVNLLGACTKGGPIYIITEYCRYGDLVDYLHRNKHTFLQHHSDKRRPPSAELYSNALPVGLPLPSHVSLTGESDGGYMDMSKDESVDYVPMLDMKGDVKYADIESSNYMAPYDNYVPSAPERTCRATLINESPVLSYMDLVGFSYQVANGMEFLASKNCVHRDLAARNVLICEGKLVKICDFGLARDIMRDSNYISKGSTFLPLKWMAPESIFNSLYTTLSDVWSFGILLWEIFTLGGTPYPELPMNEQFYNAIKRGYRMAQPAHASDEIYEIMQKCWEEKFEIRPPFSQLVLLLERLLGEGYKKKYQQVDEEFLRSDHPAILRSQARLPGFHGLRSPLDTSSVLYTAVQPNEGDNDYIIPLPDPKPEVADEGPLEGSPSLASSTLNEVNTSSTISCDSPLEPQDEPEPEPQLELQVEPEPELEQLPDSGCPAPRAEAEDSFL
# Chain of Vascular endothelial growth factor receptor 1 (Homo sapiens) (P17948 whole entry): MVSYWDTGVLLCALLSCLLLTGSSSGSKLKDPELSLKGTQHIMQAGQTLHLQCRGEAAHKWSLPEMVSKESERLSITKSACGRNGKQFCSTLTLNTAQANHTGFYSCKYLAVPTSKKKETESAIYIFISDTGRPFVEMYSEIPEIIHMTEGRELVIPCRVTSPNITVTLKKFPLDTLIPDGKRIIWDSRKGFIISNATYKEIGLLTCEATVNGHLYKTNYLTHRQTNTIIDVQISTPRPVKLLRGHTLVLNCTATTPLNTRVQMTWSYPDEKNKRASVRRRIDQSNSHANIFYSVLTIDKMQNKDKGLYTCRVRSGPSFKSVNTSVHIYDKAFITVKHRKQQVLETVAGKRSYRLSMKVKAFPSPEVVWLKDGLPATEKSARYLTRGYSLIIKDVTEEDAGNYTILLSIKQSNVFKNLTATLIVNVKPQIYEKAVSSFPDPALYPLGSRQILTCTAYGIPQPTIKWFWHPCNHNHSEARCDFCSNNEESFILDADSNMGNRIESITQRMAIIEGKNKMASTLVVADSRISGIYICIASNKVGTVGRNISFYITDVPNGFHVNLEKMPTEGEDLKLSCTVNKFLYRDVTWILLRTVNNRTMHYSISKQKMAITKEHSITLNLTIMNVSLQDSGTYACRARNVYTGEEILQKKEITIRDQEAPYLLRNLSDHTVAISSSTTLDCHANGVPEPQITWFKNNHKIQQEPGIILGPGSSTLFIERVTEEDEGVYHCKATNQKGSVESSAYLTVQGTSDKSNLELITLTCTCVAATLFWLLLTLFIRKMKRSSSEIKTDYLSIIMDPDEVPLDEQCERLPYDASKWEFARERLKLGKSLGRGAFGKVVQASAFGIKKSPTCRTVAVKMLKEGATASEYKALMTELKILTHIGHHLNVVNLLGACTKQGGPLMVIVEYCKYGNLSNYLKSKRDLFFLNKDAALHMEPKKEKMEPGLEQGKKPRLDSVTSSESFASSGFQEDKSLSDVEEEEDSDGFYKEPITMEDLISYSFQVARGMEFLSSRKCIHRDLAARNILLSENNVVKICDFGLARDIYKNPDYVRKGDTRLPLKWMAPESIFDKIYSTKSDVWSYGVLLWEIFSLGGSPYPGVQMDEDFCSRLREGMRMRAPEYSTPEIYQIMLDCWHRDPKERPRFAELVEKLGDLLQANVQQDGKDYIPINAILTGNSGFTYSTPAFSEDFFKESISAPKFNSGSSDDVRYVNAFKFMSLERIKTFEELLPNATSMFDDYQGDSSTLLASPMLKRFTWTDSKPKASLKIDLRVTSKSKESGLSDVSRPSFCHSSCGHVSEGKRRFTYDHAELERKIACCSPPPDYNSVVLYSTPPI
# Chain of Casein kinase I isoform epsilon (Homo sapiens) (P49674 whole entry, looked up, canonical isoform): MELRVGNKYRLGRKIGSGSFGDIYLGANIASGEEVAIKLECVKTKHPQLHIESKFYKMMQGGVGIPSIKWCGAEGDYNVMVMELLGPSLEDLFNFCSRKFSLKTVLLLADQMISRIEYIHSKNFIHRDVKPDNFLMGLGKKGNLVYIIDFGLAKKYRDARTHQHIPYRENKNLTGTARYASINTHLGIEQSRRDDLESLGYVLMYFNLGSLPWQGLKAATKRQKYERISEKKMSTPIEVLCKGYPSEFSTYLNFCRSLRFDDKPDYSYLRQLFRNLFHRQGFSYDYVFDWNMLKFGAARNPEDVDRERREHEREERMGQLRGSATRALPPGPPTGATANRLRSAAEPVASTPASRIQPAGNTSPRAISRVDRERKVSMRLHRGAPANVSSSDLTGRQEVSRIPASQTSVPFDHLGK
# Chain of Tyrosine-protein kinase Yes (Homo sapiens) (P07947 2-543 limits assumed): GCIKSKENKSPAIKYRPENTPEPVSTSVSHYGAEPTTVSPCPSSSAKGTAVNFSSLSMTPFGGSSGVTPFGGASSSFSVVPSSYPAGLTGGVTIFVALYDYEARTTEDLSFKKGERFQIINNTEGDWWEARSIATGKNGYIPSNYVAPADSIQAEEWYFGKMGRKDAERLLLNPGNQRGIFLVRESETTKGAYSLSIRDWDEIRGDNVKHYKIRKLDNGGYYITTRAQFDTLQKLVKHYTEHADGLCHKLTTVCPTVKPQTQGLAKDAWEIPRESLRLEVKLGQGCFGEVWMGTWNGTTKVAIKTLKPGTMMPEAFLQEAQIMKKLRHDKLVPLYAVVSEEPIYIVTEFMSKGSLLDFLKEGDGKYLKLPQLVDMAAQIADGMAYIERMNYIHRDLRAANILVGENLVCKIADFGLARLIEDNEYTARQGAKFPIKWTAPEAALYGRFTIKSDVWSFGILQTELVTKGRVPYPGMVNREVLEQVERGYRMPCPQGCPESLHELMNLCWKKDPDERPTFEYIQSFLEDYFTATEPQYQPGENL
smiles,measurement,setting,value
COC(=O)Nc1cc(-c2c(C3CC3)n[nH]c2C)cc2[nH]ncc12,fraction unbound,[1],0.24
same,inhibition,[2],0%
same,inhibition,[3],0%
same,inhibition,[4],-1.3%
same,inhibition,[5],-3.7%
same,Cmax,[6],4940 ng/mL
same,inhibition,[7],1.3%
same,inhibition,[8],3%
same,inhibition,[9],0.7%
Cc1n[nH]c(C)c1-c1ccc2c(NC(=O)c3ccc(N4CCN(C)CC4)cc3)n[nH]c2c1,inhibition,[10],-2.3%
Cc1[nH]nc(C2CC2)c1-c1ccc2c(-c3ccc(N4CCN(C)CC4)nc3)n[nH]c2c1,inhibition,[11],97%
same,inhibition,[12],-5.3%
same,inhibition,[13],-7%
same,inhibition,[14],-2.3%
same,inhibition,[15],-1.3%
same,inhibition,[16],-6.3%
same,inhibition,[17],3.3%
same,inhibition,[18],3%
same,inhibition,[19],3.7%
same,inhibition,[20],-1.7%
same,inhibition,[21],0.3%
